Laboratory results published in ChEMBL document CHEMBL1133761, “Structure-activity relationships of (E)-5-(2-bromovinyl)uracil and related pyrimidine nucleosides as antiviral agents for herpes viruses” (J Med Chem, 2000).

Columns and labels:
[1] = tested on: CCRF-CEM; experiment: The mitochondrial toxicity was measured on human T-lymphoid CEM cells.; format: functional
How it was run: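 Human T-lymphoid CEM cells were incubated with drug at various concentrations, with medium and drug renewed on days 4 and 6, and harvested on day 8. DNA was extracted in TE (25 mM Tris pH 8.0, 1 mM EDTA), treated with RNase A and proteinase K, slot-blotted and probed with an mtDNA-specific probe.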

[2] = tested on: Human alphaherpesvirus 3; experiment: Effective concentration to show 50% of activity was measured on varicella zoster virus(VZV) cell culture; format: functional, organism-based
[3] = tested on: CCRF-CEM; experiment: Dose that inhibited 50% cell growth of human T-lymphoid CEM cells compared with untreated control; format: functional
How it was run: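 CEM cells in log-phase growth were exposed to serial drug dilutions and kept for three generations, then counted by Coulter counter. ID50 is the dose giving 50% growth inhibition versus untreated control.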

[4] = Effective concentration to show 50% of activity was measured on herpes simplex virus-1 KOS strain cell culture.; format: functional, Human alphaherpesvirus 1
How it was run: (§1)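 Plaque reduction assay in Vero cells kept in RPMI 1640 with 10% FBS. HSV-1 was KOS strain and HSV-2 was strain 333. EC50 is based on the reduction in plaques.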

[5] = tested on: Human gammaherpesvirus 4; experiment: Effective concentration to show 50% of activity was measured on Epstein Barr virus(EBV) cell culture; format: functional, organism-based
How it was run: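 EBV-producing H-1 cells were kept in RPMI 1640 with 10% FBS. Inhibition of viral growth was read as reduced viral DNA synthesis and expressed as EC50.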

[6] = Effective concentration to show 50% of activity was measured on herpes simplex virus-2 333 strain cell culture.; format: functional, Human alphaherpesvirus 2; how it was run: as §1
[7] = tested on: Human alphaherpesvirus 3; experiment: The effective concentration to show 50% of activity was measured on varicella zoster virus(VZV) cell culture; format: functional, organism-based
How it was run: (§2)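 VZV Ellen strain was used. Antiviral effect was scored as inhibition of viral DNA synthesis and expressed as EC50.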

[8] = The effective concentration to show 50% of activity was measured on herpes simplex virus-1 with strain KOS cell culture.; format: functional, cell-based, Human alphaherpesvirus 1; how it was run: as §1
[9] = tested on: Human alphaherpesvirus 3; experiment: The effective concentration to show 50% of activity was measured on varicella zoster virus(Ellen) cell culture; format: functional, organism-based; how it was run: as §2

Compound | ID50 [1] | EC50 ([2]; Human alphaherpesvirus 3) | ID50 [3] | EC50 [4] | EC50 ([5]; human gammaherpesvirus 4) | EC50 [6] | EC50 [2] | EC50 [5] | EC50 [7] | EC50 [8] | EC50 [9]
O=c1[nH]c(=O)n([C@H]2CO[C@H](CO)O2)cc1/C=C/I | > 25 µM | > 30 µM | > 100 µM | > 50 µM | > 50 µM | > 50 µM |  |  |  |  | 
Nc1nc2c(ncn2COCCO)c(=O)[nH]1 [ACYCLOVIR] | > 200 µM |  | > 100 µM | 13.6 µM | 19.7 µM |  |  |  |  |  | 
O=c1[nH]c(=O)n([C@@H]2CO[C@@H](CO)O2)cc1/C=C/Br |  | > 30 µM | > 100 µM | > 50 µM | > 50 µM | > 50 µM |  |  |  |  | 
O=c1[nH]c(=O)n(C2CO[C@@H](CO)O2)cc1/C=C/Br (stereo partly drawn) |  | 26 µM | > 100 µM | > 50 µM | > 50 µM | > 50 µM |  |  |  |  | 
O=c1[nH]c(=O)n([C@H]2O[C@@H](CO)[C@H](O)[C@H]2O)cc1/C=C/Br (stereo in doubt) | > 200 µM |  |  |  |  |  | 0.001 µM | 47 µM |  |  | 
O=c1[nH]c(=O)n([C@H]2O[C@@H](CO)[C@H](O)[C@H]2O)cc1/C=C/Br (stereo in doubt; 4) |  |  | > 100 µM | > 50 µM | > 50 µM | > 50 µM | > 50 µM |  |  |  | 
O=c1[nH]c(=O)n([C@@H]2CO[C@H](CO)O2)cc1I | > 200 µM |  | > 100 µM |  | 0.033 µM |  |  |  | 17 µM |  | 
O=c1[nH]c(=O)n([C@H]2CO[C@H](CO)O2)cc1/C=C/Br | > 25 µM | > 30 µM | > 100 µM | > 50 µM | > 50 µM | > 50 µM |  |  |  |  | 
O=c1[nH]c(=O)n([C@H]2O[C@@H](CO)[C@H](O)[C@H]2F)cc1/C=C/Br |  | > 50 µM | > 100 µM | > 50 µM |  | > 50 µM |  |  |  |  | 
O=c1[nH]c(=O)n([C@@H]2CO[C@H](CO)O2)cc1/C=C/I | > 200 µM | 0.035 µM | > 100 µM | 33 µM | 3.91 µM | > 50 µM |  |  |  |  | 
O=c1[nH]c(=O)n(C2CS[C@@H](CO)O2)cc1/C=C/Br (stereo partly drawn) |  |  | > 100 µM | > 50 µM |  | > 50 µM |  |  |  |  | 
O=c1[nH]c(=O)n([C@H]2CO[C@H](CO)O2)cc1/C=C/Cl | > 25 µM | > 30 µM | > 100 µM | > 50 µM | > 50 µM | > 50 µM |  |  |  |  | 
Nc1nc(O)c2ncn(CCC(CO)CO)c2n1 [PENCICLOVIR] | > 200 µM |  | > 100 µM |  |  |  |  |  | 0.14 µM | 18 µM | 
O=c1[nH]c(=O)n([C@@H]2CO[C@H](CO)O2)cc1/C=C/Cl | > 200 µM | 0.15 µM | > 100 µM | 18 µM | 0.49 µM | > 50 µM |  |  |  |  | 
O=c1[nH]c(=O)n([C@@H]2CO[C@H](CO)O2)cc1Br | > 200 µM | > 30 µM | > 100 µM |  | 0.19 µM |  |  |  |  |  | 
O=c1[nH]c(=O)n([C@@H]2CO[C@H](CO)O2)cc1/C=C/Br | > 200 µM | 0.07 µM | > 100 µM | 36 µM | 0.59 µM | > 50 µM |  |  |  |  | 
O=c1[nH]c(=O)n([C@H]2C[C@H](O)[C@@H](CO)O2)cc1/C=C/Br [BRIVUDINE] | > 100 µM | 0.05 µM | > 100 µM | > 50 µM | > 50 µM | > 50 µM |  |  |  |  | > 50 µM
O=c1[nH]c(=O)n([C@H]2O[C@@H](CO)[C@H](O)[C@@H]2F)cc1/C=C/Br |  | > 50 µM | > 100 µM | > 50 µM |  | > 50 µM |  |  |  |  | 
